PDI turbidity = inhibitors of human PDI, primary screen, biochemical, turbidity, single point, plate reader. 350,000 compounds, 0.052% hits. inhibition, % at 10 µM. Protein disulfide-isomerase (Homo sapiens), P07237. PDI insulin aggregation turbidity, A650, 90 min;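 active = mean inhibition across replicates of 30% or more, whatever share of single replicates reach that level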
FGF22 binding = binders of human FGF22 protein, primary screen, FGF22 synaptogenesis inhibitor project, biophysical, thermal shift, single point | activity (Tm shift, normalised), % at 9.99 µM | recombinant FGF22 thermal shift, SYPRO orange fluorescence; percent of sucrose octasulfate shift, DMSO zero | AID 651658, 2012 | 340,000 compounds, 1.5% hits;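 active = mean Tm shift, scaled 0 neutral to 100 positive control, at about 1.3% or above, every replicate too, limit read from the data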
Target sequence (Q9HCT0 whole entry, looked up): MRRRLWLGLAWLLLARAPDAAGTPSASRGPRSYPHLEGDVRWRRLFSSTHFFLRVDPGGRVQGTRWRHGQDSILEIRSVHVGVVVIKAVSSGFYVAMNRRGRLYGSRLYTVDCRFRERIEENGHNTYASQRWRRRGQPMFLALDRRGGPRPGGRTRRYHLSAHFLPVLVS
S100A4 MyoIIA = inhibitors of S100A4-myosin IIA peptide binding, primary screen, biochemical, fluorescence polarization, TAMRA-MyoIIA peptide. inhibition, % at 10.7 µM. 360,000 compounds, 0.14% hits;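 active = mean inhibition of at least 70% across replicates, with every replicate also reaching that level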
Target sequence (P26447 whole entry, looked up): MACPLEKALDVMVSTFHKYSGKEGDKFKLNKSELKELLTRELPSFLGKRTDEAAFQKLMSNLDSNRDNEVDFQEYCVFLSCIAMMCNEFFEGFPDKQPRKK
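Material: human S100A4 monomer with TAMRA-labelled myosin IIA peptide; buffer or medium: HEPES pH 7.2 with CaCl2, KCl, NaCl, DTT, Triton; compound dosing: one concentration per compound; schedule: 5 min incubation before reading; benchmarks: neutral control DMSO, positive control TFP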
ERAP1 HTS inh = human ERAP1 aminopeptidase inhibitors, primary screen, biochemical, single point, plate reader; recombinant ERAP1, Leu-AMC fluorescence, 60 min; 340,000 compounds, 0.15% hits; inhibition, % at 10.7 µM; Endoplasmic reticulum aminopeptidase 1 (Homo sapiens), Q9NZ08;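 active = mean replicate inhibition of at least 30%, or all replicates individually reaching that 30% level; inactive = mean below 30% and not every replicate reaching it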;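 note: 0% = neutral control wells and 100% = L-leucinethiol positive control wells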
ERp5 block = inhibitors of ERp5-driven insulin aggregation, primary screen, biochemical, turbidity, absorbance 650 nm, single point. Protein disulfide-isomerase A6 (Homo sapiens), Q15084. 90 min. inhibition, % at 9.99 µM. 350,000 compounds, 0.05% hits;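 active = mean replicate inhibition above about 25%, with every replicate also reaching it, limit read from the data, passing the limit was not always enough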
Numbers without * were called inactive; u = inconclusive; x = no result shown. Shown is part of a subset that was picked to be rich in hits.

SMILES | PDI turbidity | FGF22 binding | S100A4 MyoIIA | ERAP1 HTS inh | ERp5 block
O=C(C[C@@H]1C[C@H]2c3cc(NC(=O)NC4CCCC4)ccc3O[C@H]2[C@H](CO)O1)NCCc1ccccc1 | x | -1 | 111* | -2 | 1
Cc1cc(C)n(-c2ccc(C(=O)Nc3ccc4c(c3)OCCO4)cc2)n1 | 3 | x | x | x | x
CCOc1ccc(CCNC(=O)COC(=O)Cn2cnc3c2c(=O)n(C)c(=O)n3C)cc1OCC | -3 | 0 | -4 | 48* | 3
Cc1ccc(S(=O)(=O)N[C@H]2C=C[C@@H](CC(=O)NC3CCCCC3)O[C@@H]2CO)cc1 | x | -1 | 95* | -3 | -2
CCCCOC(=O)C1CN(c2ccccc2)N=C1C(C)=O (configuration not stated) | 3 | 43* | 2 | 10 | -3
COc1ccc(NS(=O)(=O)c2cc3c4c(c2)CCN4C(=O)CC3)cc1OC | 7 | x | x | x | x
Cc1ccc(C(=O)c2c3ccc(C(F)(F)F)cc3nn2CCC(N)=O)cc1 | 9 | 0 | 4 | 0 | 0
C[C@H](c1ccccc1)N1C[C@@H](COCc2ccccc2)Oc2cccc(N3CCCCC3)c2S1(=O)=O | x | 0 | 1 | -4 | 5
Cc1cc(NC(=S)NC(=O)CC(C)C)ccc1Br | -11 | 35* | -1 | -1 | -5
CN1C(=O)NC(c2ccccc2[N+](=O)[O-])C2=C1CCCC2=O (configuration not stated) | 0 | 0 | 117* | 3 | -1
CCC(=O)Nc1cc(-c2cc3ccccc3oc2=O)ccc1OC | 0 | 43* | -3 | 10 | 5
CCN(CC)C(=O)C(=O)c1cccn1-c1cccc(OC)c1C#N | -12 | 45* | 1 | -5 | -3
CC1(C)NC(=O)N(CCCCOc2ccc(Cl)cc2)C1=O | 3 | x | x | x | x
c1ccc(-c2nnsc2-c2nc3ccccc3[nH]2)cc1 | -9 | 43* | -1 | -5 | 1
COC(=O)C1=C(C)N(Cc2ccc(C(F)(F)F)cc2)C(=NCc2ccccc2)NC1c1cccc(F)c1 (configuration not stated) | x | 44* | 1 | -2 | 0
Clc1cccc(OCc2nc(-c3ccncc3)n[nH]2)c1 | 0 | 0 | -1 | -1 | -2
COc1ccc(CN=C(NS(=O)(=O)c2cccs2)SC)cc1 | 3 | x | x | x | x
CC(=O)Nc1ccc(NC(=O)CSc2nc(N)c(NC(=O)c3ccccc3F)c(=O)[nH]2)cc1 | -1 | 0 | u | 5 | 0
Cc1ccc(CN2C(=O)CCC2C(=O)NCCCN2CCC(C)CC2)cc1 (configuration not stated) | -2 | x | x | x | x
O=C(CCc1nnc2ccc(N3CCCC3)nn12)Nc1ccc(F)cc1F | -8 | 0 | 2 | 5 | 5
O=C(CSc1nnc2n1CCCCC2)NCc1ccccc1 | 4 | 43* | 0 | 1 | 1
CCN(CC)C(=O)C(=O)c1cccn1-c1cccc(Cl)c1C#N | -1 | x | x | x | x
CN(Cc1ccc2ccccc2c1)C(=O)c1ccc(C(F)(F)F)cc1 | -8 | 0 | -11 | -2 | 0
CN1C(=CC=C2C=C(I)C(=O)C(I)=C2)C(C)(C)c2ccccc21 | -1 | 0 | -1 | x | 6
CCCCCc1nnc(NC(=O)Cc2ccc([N+](=O)[O-])cc2)s1 | -7 | 43* | 2 | -2 | -13
SMILES | PDI turbidity | FGF22 binding | S100A4 MyoIIA | ERAP1 HTS inh | ERp5 block
CCOc1ccccc1NC(=O)c1cc(C(=O)c2cc(Br)ccc2O)coc1=N | -5 | 45* | -2 | 2 | 0
CCCN(C)C[C@@H]1Oc2cc(C#Cc3cccnc3)ccc2S(=O)(=O)N([C@@H](C)CO)C[C@H]1C | x | -1 | -3 | -4 | 3
Cc1nnc(SCC(=O)N2CCCC(C(=O)c3ccc(Cl)cc3)C2)o1 (configuration not stated) | 0 | 43* | 1 | -8 | -2
Cc1noc(C)c1S(=O)(=O)Nc1ccc2c(c1)C(=O)N([C@H](C)CO)C[C@H](C)[C@@H](CN(C)Cc1ccc(C(=O)O)cc1)OCCCC[C@@H](C)O2 | x | 1 | 5 | -2 | -1
CNC(=S)Nc1ccc(-c2nc3ccc(C)cc3s2)cc1 | -2 | 22* | 3 | -1 | -1
C[C@@H]1CCCCO[C@H](CN(C)CC2CCCCC2)[C@H](C)CN([C@H](C)CO)C(=O)c2cc(NC(=O)Nc3cccc4ccccc34)ccc2O1 | x | 1.3* | 9 | -3 | 1
C[C@@H]1CN([C@@H](C)CO)C(=O)c2cc(Br)cnc2O[C@H]1CN(C)C(=O)c1ccc(F)cc1 | x | 0 | 6 | 2 | 3
CCOC(=O)N1CCN(C(=O)COC(=O)CN(C)S(=O)(=O)c2ccc(NC(C)=O)cc2)CC1 | -5 | 0 | -2 | -2 | -1
S=C(NC1CCCCC1)N1CCc2[nH]c3ccccc3c2C1 | 2 | 0 | -7 | -1 | -1
CCCCN1CC(COCc2ccccc2)Oc2cccc(N3CCCC3)c2S1(=O)=O (configuration not stated) | -14 | 43* | 2 | 3 | -2
Cc1ccc(CN2C(=O)CCC2C(=O)NCCN2CCN(c3cccc(Cl)c3)CC2)cc1 (configuration not stated) | 1 | 0 | 1 | 31* | 1
CCOc1ccc(/C=N/NC(=O)c2ccccc2C)cc1CN1CC2CC(C1)c1cccc(=O)n1C2 (configuration not stated) | x | 0 | 94* | -2 | 6
CC(=O)NC(=S)Nc1ccc(-c2nc3ccc(C)cc3s2)cc1 | -16 | 0 | -1 | -2 | 3
CN1C(=O)c2cc(NC(=O)c3ccc4c(c3)OCO4)ccc2OC[C@@H]2O[C@@H](CC(=O)O)CC[C@H]21 | x | -1 | -11 | 0 | 3
NS(=O)(=O)c1ccc(CNC(=O)Cc2ccsc2)cc1 | 0 | 0 | -2 | 0 | 5
CCN(CC)CCCN1C(=O)CSC1c1ccc([N+](=O)[O-])cc1 (configuration not stated) | 0 | 43* | 11 | 0 | 2
COCCNC(=O)/C(C#N)=C/c1ccc(O)c([N+](=O)[O-])c1 | -1 | 43* | -2 | 10 | 3
CCOc1ccc(N2CC(O)(c3cccs3)[N+]3=C2CCCC3)cc1 (configuration not stated) | -10 | 0 | 11 | 0 | 4
CCS(=O)(=O)N1CCC(C(=O)NCc2ccc(OC)cc2)CC1 | 5 | 43* | -1 | 1 | 0
O=C(O)CCCNc1n[nH]c(=O)[nH]c1=O | -5 | 43* | -4 | 5 | 3
CCOC(=O)c1c[nH]n2c(=S)ncnc12 | -1 | 43* | -1 | 2 | 1
